Blank lines part the entries; values can stand above or below the compound they belong to.
Experiments:
[1] = system: EV-D68 strain STL-2014-12; experiment: CPE reduction assay, EV-D68 STL-2014-12 in RD cells; format: cell-based, Enterovirus D68; settings: for anti-EV-D68 activity: running text on series 1 SAR; for EC50: Enterovirus D, EVD68, RD, CPE assay, anti-EV-D68 activity
EV-D68 virions [2] = experiment: Particle stability thermal release assay; set-up: species or system Enterovirus D68; settings: 10 μg/mL, 1.5 μg purified EV-D68, SYTO9
How it was run: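 Test compound (10 μg/mL) or DMSO was mixed with 1.5 μg EV-D68 and SYTO9 nucleic-acid dye, at 5% DMSO. The mixture was held at 33 °C for 15 min, then ramped from 25 to 99 °C. Fluorescence was recorded in triplicate at 1 °C steps, and melting temperature was taken from the negative first-derivative curve.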

EV-D68 virions [3] = experiment: Thermoprotection assay; set-up: species or system Enterovirus D68; settings: 12.5 μM, heated 2 min, TCID50
How it was run: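 Virus (2 × 10^6 PFU/ml) was preincubated with test compound (12.5 μM) or DMSO for 30 min at 33 °C. It was then heated for 2 min at 37–59 °C and rapidly cooled to 4 °C. Residual titre was measured by TCID50 on RD cells: 10-fold virus dilutions, CPE scored after 72 h, Reed–Muench calculation.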

EV-D68 [4] = experiment: Time of drug addition assay; format: cell-based, Enterovirus D68; settings: 2 μM, RD cells, 0.01 MOI, viral load by qRT-PCR
EV-D68 [5] = experiment: Plaque formation assay in RD cells; format: cell-based, Enterovirus D68; settings: concentration of 1 μM
How it was run: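 RD cells grown overnight received serially diluted virus stock plus test compound for 1.5 h. The supernatant was then removed and replaced with a 2× DMEM overlay containing 2% low-melting agarose.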

EV-D68 VP1 expression [6] = experiment: Western blot assay of viral VP1 in RD cells; format: cell-based, Enterovirus D68; settings: EV-D68-infected RD cells, MOI 0.01, 12 hpi
How it was run: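 RD cells (8.0 × 10^4 per well) were seeded and infected after 24 h with EV-D68 at MOI 0.01, with gradient-diluted test compound or DMSO, for 1.5 h. Cells were lysed in RIPA at 12 hpi. Equal protein was run on 10% SDS-PAGE, transferred to PVDF and blocked with 5% skim milk. Blots were probed with anti-EV-D68 and tubulin antibodies, then HRP secondaries, with ECL detection.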

EV-D68 VP1 expression [7] = experiment: Immunofluorescence assay of viral VP1 in RD cells; format: cell-based, Enterovirus D68; settings: EV-D68-infected RD cells, MOI 1, 12 h
How it was run: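 RD cells were infected with EV-D68 at MOI 1 in the presence of test compound for 12 h. They were then fixed with 4% formaldehyde for 30 min, permeabilized with 0.1% Triton X-100 for 30 min and blocked with 5% bovine serum. Staining used rabbit anti-VP1 with an Alexa-546 secondary and 1 μM Hoechst33342 for nuclei, followed by fluorescence microscopy imaging.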

[8] = Pharmacokinetic study in SD rats; format: in vivo; settings: male, rat, plasma, iv, 1 mg/kg
How it was run: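 Male SD rats (6–9 or 6–8 weeks old, depending on compound; n = 3) received a single iv dose of 1 mg/kg. The vehicle was 5% DMSO/5% Solutol HS-15/90% water or 5% DMSO/95% HP-β-CD in water. Jugular blood was taken into heparin at 0.083, 0.25, 0.5, 1, 2, 4, 6 and 24 h. Plasma, obtained by centrifugation at about 4 °C, was assayed by LC-MS/MS.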

[9] = Liver microsome stability assay, dog; format: in vitro ADME; settings: beagle, liver microsomes
How it was run: (§1)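 Test compound (1 μM final) was incubated at 37 °C with rat, beagle dog or human liver microsomes (0.5 mg/mL protein) and 1 mM NADPH, with a parallel no-NADPH control. Aliquots were quenched at 0, 5, 15, 30 and 60 min in solution containing internal standard, centrifuged at 4 °C and analysed by LC-MS/MS. t1/2 and intrinsic clearance were derived from compound depletion.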

various EV-D68 strains = experiment: CPE assay, various EV-D68 strains; format: cell-based; settings: Enterovirus D, EVD68
How it was run: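 RD cells (DMEM, 10% FBS, 37 °C, 5% CO2) were seeded at 1.5 × 10^4/well and grown for 24 h. They were infected with 100 TCID50 of strain STL-2014-12, US/KY/14-18953, US/MO/14-18947 or Fermon, plus test compound in 3-fold dilutions (0.01–200 μM) or DMSO, for 72 h at 37 °C. ATP was read by CellTiter-Glo luminescence and normalised to uninfected and infected controls. EC50 is the concentration giving a 50% ATP increase.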

[10] = Liver microsome stability assay, rat; format: in vitro ADME; settings: liver microsomes
How it was run: as §1

[11] = Liver microsome stability assay, human; format: in vitro ADME; settings: liver microsomes
How it was run: as §1

Compound: CCOC(=O)c1cnc2ccc(-c3cn[nH]c3)cc2c1 [Compound 17, Ethyl 6-(1H-Pyrazol-4-yl)quinoline-3-carboxylate]
anti-EV-D68 activity [1]: complete loss of activity

Compound: CCOC(=O)c1cnc2ccc(-c3ccc(C(N)=O)cc3)cc2c1 [Compound 18, Ethyl 6-(4-Carbamoylphenyl)quinoline-3-carboxylate]
anti-EV-D68 activity [1]: inactivation

EC50 [1]: > 10 µM
Compound: CCOC(=O)c1cnc2ccc(-c3cccc(N)c3)cc2c1 [Compound 11, Ethyl 6-(3-Aminophenyl)quinoline-3-carboxylate]

Compound: Cc1cc(CCCOc2c(C)cc(-c3noc(C(F)(F)F)n3)cc2C)on1 [Pleconaril, pleconaril, reference compound]
protection against viral particles (PaSTRy) (EV-D68 virions [2]): almost no protection
thermal inactivation of virus at 55 °C (EV-D68 virions [3]): significantly reduce the thermal inactivation
antiviral activity, drug added after 1 hpi (phases II and IV) (EV-D68 [4]): same experimental results
antiviral activity, drug added at 0–1 h (phase I) and 0–14 h (phase III) (EV-D68 [4]): same experimental results

Compound: Cl.Nc1ccc(-c2ccc3ncc(-c4noc(C(F)(F)F)n4)cc3c2)cc1 [19·HCl, 4-(3-(5-(Trifluoromethyl)-1,2,4-oxadiazol-3-yl)quinolin-6-yl)aniline Hydrochloride]
replication of EV-D68 virus particles (plaque formation) (EV-D68 [5]): significantly inhibited the replication of EV-D68 virus particles
expression level of viral VP1 (EV-D68 VP1 expression [6]): significantly inhibited the expression level of viral VP1 in a dose-dependent manner
expression level of viral VP1 (EV-D68 VP1 expression [7]): significantly inhibited the expression level of viral VP1 in a dose-dependent manner

clearance at 24 h [8]: 106 ± 10 mL/min/kg
Compound: CCc1nc(-c2cnc3ccc(-c4ccc(N)cc4)cc3c2)no1.Cl [Compound 21·HCl, 4-(3-(5-Ethyl-1,2,4-oxadiazol-3-yl)quinolin-6-yl)aniline Hydrochloride]
replication of EV-D68 virus particles (plaque formation) (EV-D68 [5]): significantly inhibited the replication of EV-D68 virus particles
expression level of viral VP1 (EV-D68 VP1 expression [6]): significantly inhibited the expression level of viral VP1 in a dose-dependent manner
expression level of viral VP1 (EV-D68 VP1 expression [7]): significantly inhibited the expression level of viral VP1 in a dose-dependent manner

CLint scaled at 1 h, 1 µM [9]: 116 mL/min/kg
EC50 (various EV-D68 strains): 0.05 to 0.1 µM
CLint scaled at 1 h, 1 µM [10]: 61.2 mL/min/kg
clearance at 24 h [8]: 64 ± 13.1 mL/min/kg
CLint scaled at 1 h, 1 µM [11]: 10.8 mL/min/kg
Compound: Nc1ccc(-c2ccc3ncc(-c4noc(C(F)(F)F)n4)cc3c2)cc1 [Compound 19, 4-(3-(5-(Trifluoromethyl)-1,2,4-oxadiazol-3-yl)quinolin-6-yl)aniline]
thermal inactivation of virus at 55 °C (EV-D68 virions [3]): significantly reduce the thermal inactivation
virus activity at 57 °C (EV-D68 virions [3]): maintained certain virus activity
increase in antiviral potency compared to compound 15 ([1]; EC50 ratio, STL-2014-12): ~10 fold
antiviral activity, drug added after 1 hpi (phases II and IV) (EV-D68 [4]): antiviral activity disappeared
antiviral activity, drug added at 0–1 h (phase I) and 0–14 h (phase III) (EV-D68 [4]): significant antiviral activity

EC50 [1]: > 10 µM
Compound: CCCc1ccc(-c2ccc3ncc(C(=O)OCC)cc3c2)cc1 [Compound 10, Ethyl 6-(4-Propylphenyl)quinoline-3-carboxylate]
